Reference: ChEMBL document CHEMBL4613319, “Novel Dithiolane-Based Ligands Combining Sigma and NMDA Receptor Interactions as Potential Neuroprotective Agents” (ACS Med Chem Lett, 2020)
The source made the active and inactive calls. No cut-off for these calls is given here.

Columns and labels:
[1] = target: Sigma non-opioid intracellular receptor 1 (Homo sapiens, UniProt Q99720); experiment: Displacement of [3H]-pentazocine from human Sigma 1 receptor by radioligand displacement assay
How it was run: (§1)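 S1R labelled selectively with [3H]-(+)pentazocine in a radioligand displacement assay. Affinity is expressed as inhibition constant (Ki).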

[2] = target: Sigma intracellular receptor 2 (Homo sapiens, UniProt Q5BJF2); experiment: Displacement of [3H]-ditolylguanidine from human Sigma 2 receptor by radioligand displacement assay
How it was run: (§2)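 Radioligand displacement with [3H]-ditolylguanidine as the S2R label. Cold (+)-pentazocine is included to mask S1R sites. Results are reported as Ki.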

SH-SY5Y [3] = experiment: Neuroprotective activity against NMDA-induced cell death in human SH-SY5Y cells at 5 uM incubated for 24 hrs by MTT assay; format: functional, cell-based
How it was run: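 SH-SY5Y neuroblastoma cells are incubated 24 h with NMDA 250 μM and compound at 0.1, 0.5, 1.0 or 5.0 μM. Memantine serves as positive control. Read-out is % cell viability, mean ± SD of three independent experiments.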

[4] = target: Sigma non-opioid intracellular receptor 1 (Cavia porcellus, UniProt Q60492); experiment: Displacement of [3H](+)-pentazocine from sigma 1 receptor in guinea pig brain cortex membranes after 150 mins by scintillation counting analysis; format: cell membranes; how it was run: as §1
SH-SY5Y [5] = experiment: Neuroprotective activity against rotenone-induced cell death in human SH-SY5Y cells at 5 uM in presence of PB212 incubated for 24 hrs by MTT assay; format: functional, cell-based
How it was run: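 SH-SY5Y cells receive rotenone 25 μM plus the S1R antagonist PB212 (5 μM) and compound at 1.0 or 5.0 μM. Output is % cell viability, mean ± SD of three independent experiments.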

[6] = Displacement of [3H][…]-DTG from sigma 2 receptor in guinea pig brain cortex membranes after 150 mins by liquid scintillation counter method; format: cell membranes, Cavia porcellus; how it was run: as §2
SH-SY5Y [7] = experiment: Neuroprotective activity against NMDA-induced cell death in human SH-SY5Y cells at 0.1 to 0.5 uM incubated for 24 hrs by MTT assay relative to control; format: functional
SH-SY5Y [8] = experiment: Neuroprotective activity against rotenone-induced cell death in human SH-SY5Y cells at 1 uM incubated for 24 hrs by MTT assay; format: functional, cell-based
How it was run: (§3)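 Rotenone 25 μM is the toxic insult to SH-SY5Y cells, with test compound at 1.0 or 5.0 μM. Protection is reported as % cell viability, mean ± SD of three independent experiments.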

SH-SY5Y [9] = experiment: Neuroprotective activity against rotenone-induced cell death in human SH-SY5Y cells at 5 uM incubated for 24 hrs by MTT assay; format: functional, cell-based; how it was run: as §3
Cavia porcellus = species: Cavia porcellus; experiment: Selectivity index, ratio of Ki for sigma 1 receptor in guinea pig brain cortex membranes to Ki for sigma 2 receptor in guinea pig brain cortex membranes; format: cell membranes
SH-SY5Y [10] = experiment: Neuroprotective activity against NMDA-induced cell death in human SH-SY5Y cells at 0.5 to 1 uM incubated for 24 hrs by MTT assay relative to control; format: functional
SH-SY5Y [11] = experiment: Neuroprotective activity against oligomycin-induced cell death in human SH-SY5Y cells at 5 uM incubated for 24 hrs by MTT assay relative to control; format: functional
How it was run: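 SH-SY5Y cells were exposed to oligomycin (2.5 μM) as the toxic stimulus in the presence of test compound. Protection was scored as % cell viability.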

[12] = target: T1, Glutamate NMDA receptor (Rattus norvegicus) (UniProt P35439+Q00959+Q00960+Q00961+Q62645+Q8VHN2+Q9R1M7); experiment: Negative allosteric modulator of NMDA receptor assessed as NMDA-induced current in Sprague-Dawley rat Primary cortical neuron at 10 uM by whole cell patch clamp method relative to control; format: cell-based; details: Cortical neurone
How it was run: (§4)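 Whole-cell patch clamp on cortical neurons in primary culture. Currents are evoked by NMDA 100 μM plus glycine 1 μM, with the compound applied at increasing concentrations. The effect is expressed as % of the control current, mean ± SE of n cells.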

[13] = target: T1, Glutamate NMDA receptor (Rattus norvegicus); experiment: Negative allosteric modulator of NMDA receptor assessed as NMDA-induced current in Sprague-Dawley rat Primary cortical neuron at 1 uM by whole cell patch clamp method relative to control; format: cell-based; details: Cortical neurone; how it was run: as §4
[14] = target: T1, Glutamate NMDA receptor (Rattus norvegicus); experiment: Negative allosteric modulator of NMDA receptor assessed as NMDA-induced current in Sprague-Dawley rat Primary cortical neuron at 0.1 uM by whole cell patch clamp method relative to control; format: cell-based; details: Cortical neurone; how it was run: as §4
SH-SY5Y [15] = experiment: Neuroprotective activity against NMDA-induced cell death in human SH-SY5Y cells at 0.1 uM in presence of PB212 incubated for 24 hrs by MTT assay; format: functional, cell-based
How it was run: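 SH-SY5Y cells are exposed to NMDA 250 μM together with compound at 0.1 μM. This is done with and without the S1R antagonist PB212 (5 μM). Data are % cell viability, mean ± SD of three independent experiments.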

Sequence of Sigma non-opioid intracellular receptor 1 (Homo sapiens, UniProt Q99720) (Q99720 whole entry): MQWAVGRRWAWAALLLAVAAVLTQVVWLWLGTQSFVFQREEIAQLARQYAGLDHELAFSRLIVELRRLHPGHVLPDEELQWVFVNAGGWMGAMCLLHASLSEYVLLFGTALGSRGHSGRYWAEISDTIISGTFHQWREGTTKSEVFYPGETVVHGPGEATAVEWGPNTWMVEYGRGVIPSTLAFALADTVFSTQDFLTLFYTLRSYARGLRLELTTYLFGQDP
Sequence of Sigma intracellular receptor 2 (Q5BJF2 whole entry): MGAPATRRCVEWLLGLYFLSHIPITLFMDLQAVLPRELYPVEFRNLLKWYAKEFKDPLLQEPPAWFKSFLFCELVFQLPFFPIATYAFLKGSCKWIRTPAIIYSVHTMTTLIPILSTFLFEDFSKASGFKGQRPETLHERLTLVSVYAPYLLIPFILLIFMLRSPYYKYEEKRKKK
Sequence of Sigma non-opioid intracellular receptor 1 (Cavia porcellus, UniProt Q60492) (Q60492 whole entry): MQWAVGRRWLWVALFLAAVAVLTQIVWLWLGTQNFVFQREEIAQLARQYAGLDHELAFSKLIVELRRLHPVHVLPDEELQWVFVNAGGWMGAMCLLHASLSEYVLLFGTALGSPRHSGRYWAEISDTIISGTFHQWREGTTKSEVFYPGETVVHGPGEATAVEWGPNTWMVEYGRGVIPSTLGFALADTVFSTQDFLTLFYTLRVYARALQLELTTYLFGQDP

## c1ccc(CC2CCN(C[C@@H]3CS[C@]4(CCCc5ccccc54)S3)CC2)cc1
[1]
  Ki: 129 nM
[2]
  Ki: 93 nM

## c1ccc(CC2CCN(C[C@H]3CS[C@]4(CCc5ccccc54)S3)CC2)cc1
[1]
  Ki: 107 nM
[2]
  Ki: 65 nM

## c1ccc(CC2CCN(CC3CSC4(CCCCCC4)S3)CC2)cc1 (configuration not stated)
[1]
  Ki: 1.7 nM
[2]
  Ki: 8.1 nM

## c1ccc(CC2CCN(CC3CSC4(CCCC4)S3)CC2)cc1 (configuration not stated)
[1]
  Ki: 4.2 nM
[2]
  Ki: 3 nM

## O=C(O)C(=O)O.c1ccc(CC2CCN(CC3CSC4(CCCCC4)S3)CC2)cc1 (configuration not stated)
SH-SY5Y [3]
  Activity: inactive
[4]
  Ki: 12 nM
SH-SY5Y [5]
  Activity: inactive
[6]
  Ki: 5 nM
SH-SY5Y [7]
  Activity: >85%
SH-SY5Y [8]
  Activity: Active

## c1ccc(CC2CCN(C[C@@H]3CS[C@@]4(CCCCc5ccccc54)S3)CC2)cc1
[1]
  Ki: 68 nM
[2]
  Ki: 107 nM

## O=C(O)C(=O)O.c1ccc(CN2CCN(CC3CSC4(CCCCC4)O3)CC2)cc1 (configuration not stated)
SH-SY5Y [3]
  Activity: inactive
SH-SY5Y [9]
  Activity: Active
[4]
  Ki: 1.3 nM
SH-SY5Y [5]
  Activity: inactive
[6]
  Ki: 91 nM
Cavia porcellus
  Ratio Ki: 72
SH-SY5Y [8]
  Activity: Active
SH-SY5Y [10]
  Activity: 72 - 75%
SH-SY5Y [11]
  Activity: >60%

## c1ccc(CC2CCN(CC3CSC4(S3)c3ccccc3-c3ccccc34)CC2)cc1 (configuration not stated)
[1]
  Ki: 54 nM
[2]
  Ki: 71 nM

## CC1(C)OCC(CN2CCC(Cc3ccccc3)CC2)O1 (configuration not stated)
[1]
  Ki: 0.6 nM
[2]
  Ki: 6.2 nM

## CC1(C)OCC(CN2CCN(Cc3ccccc3)CC2)O1 (configuration not stated)
[1]
  Ki: 5.4 nM
[2]
  Ki: 182 nM

## C[C@]1(c2ccccc2)SC[C@H](CN2CCC(Cc3ccccc3)CC2)S1
[1]
  Ki: 68 nM
[2]
  Ki: 85 nM

## CC1(C)SCC(CN2CCN(Cc3ccccc3)CC2)S1 (configuration not stated)
[1]
  Ki: 0.6 nM
[2]
  Ki: 3.3 nM

## c1ccc(CC2CCN(C[C@@H]3CS[C@]4(CCc5ccccc54)S3)CC2)cc1
[1]
  Ki: 71 nM
[2]
  Ki: 30 nM

## c1ccc(CC2CCN(C[C@H]3CS[C@@]4(CCCCc5ccccc54)S3)CC2)cc1
[1]
  Ki: 195 nM
[2]
  Ki: 158 nM

## O=C(O)C(=O)O.c1ccc(CC2CCN(CC3CSCS3)CC2)cc1 (configuration not stated)
SH-SY5Y [3]
  Activity: inactive
[1]
  Ki: 0.5 nM
[2]
  Ki: 12 nM
SH-SY5Y [10]
  Activity: 72 - 75%

## CC1(C)SCC(CN2CCC(Cc3ccccc3)CC2)S1 (configuration not stated)
[1]
  Ki: 2 nM
[2]
  Ki: 0.59 nM

## O=C(O)C(=O)O.c1ccc(CN2CCN(CC3COC4(CCCCC4)O3)CC2)cc1 (configuration not stated)
[12]
  inhibition: 110%
SH-SY5Y [3]
  Activity: inactive
SH-SY5Y [9]
  Activity: Active
[13]
  inhibition: 18%
SH-SY5Y [5]
  Activity: inactive
[6]
  Ki: 35 nM
[14]
  inhibition: 34%
Cavia porcellus
  Ratio Ki: 47
SH-SY5Y [7]
  Activity: >85%
SH-SY5Y [8]
  Activity: Active

## c1ccc(CC2CCN(C[C@@H]3CS[C@@]4(CCCc5ccccc54)S3)CC2)cc1
[1]
  Ki: 52 nM
[2]
  Ki: 87 nM

## CC12CC3CC(C)(C1)CC(N)(C3)C2
SH-SY5Y [3]
  Activity: inactive

## O=C(O)C(=O)O.O=C(O)C(=O)O.c1ccc(CN2CCN(CC3CSCS3)CC2)cc1 (configuration not stated)
SH-SY5Y [3]
  Activity: inactive
[1]
  Ki: 2.1 nM
SH-SY5Y [15]
  Activity: inactive
SH-SY5Y [5]
  Activity: inactive
[2]
  Ki: 90 nM
SH-SY5Y [7]
  Activity: >85%
SH-SY5Y [8]
  Activity: Active

## C[C@]1(c2ccccc2)SC[C@@H](CN2CCC(Cc3ccccc3)CC2)S1
[1]
  Ki: 76 nM
[2]
  Ki: 63 nM
